Hits are enriched below; roughly 1.6% of the tested compounds scored in any of these assays.
UHRF1 MBD2 ctr = UHRF1 methylated DNA binding inhibitors, primary screen, counter-screen for MBD2 inhibitor project, biochemical, TR-FRET, human UHRF1, single concentration | UHRF1 binding to methylated oligo | inhibition, % at 4.4 µM | 0.75% of 370,000 active | AID 687016, 2013; in the data active means inhibition above about 21%;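 further: UHRF1 SRA domain binding a hemimethylated CpG hairpin DNA probe; 0% = median of test compound wells and 100% = reference inhibitor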
TDP2 inh = human TDP2 enzyme inhibitors, primary screen, biochemical, epi absorbance, recombinant enzyme; Tyrosyl-DNA phosphodiesterase 2 (Homo sapiens), O95551; T5PNP hydrolysis, p-nitrophenol absorbance 415 nm; inhibition, % at 12.8 µM; 0.34% of 370,000 active; AID 720702, 2013;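 active means inhibition above the mean of all tested compounds plus 3 SD, set per campaign, cut at about 25% in these data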;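 further: 0% = DMSO with enzyme and 100% = buffer with substrate but no TDP2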
Target sequence (O95551 whole entry, looked up): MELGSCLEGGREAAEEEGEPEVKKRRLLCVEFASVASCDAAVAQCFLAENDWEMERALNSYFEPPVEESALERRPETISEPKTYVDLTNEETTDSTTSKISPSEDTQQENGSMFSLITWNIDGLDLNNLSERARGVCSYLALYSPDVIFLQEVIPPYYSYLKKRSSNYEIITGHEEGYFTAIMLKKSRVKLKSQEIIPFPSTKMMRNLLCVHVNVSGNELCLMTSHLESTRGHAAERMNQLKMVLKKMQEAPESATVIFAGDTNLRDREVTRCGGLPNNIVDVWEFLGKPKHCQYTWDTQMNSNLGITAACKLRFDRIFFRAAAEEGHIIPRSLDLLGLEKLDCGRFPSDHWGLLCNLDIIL
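Assay system: recombinant human TDP2 / Reagent: T5PNP substrate at 5 mM, a TopII-DNA adduct mimic / Measured by: epi absorbance from released p-nitrophenol / Evaluation: % inhibition relative to enzyme-containing and enzyme-free wells / Control set: enzyme-free and DMSO wells / Replicates: each compound tested once, singlicate / Schedule: enzyme reaction with compound for 2 h at 37 °C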
MBD2 DNA inh = inhibitors of MBD2 binding to methylated DNA, primary screen, biochemical, TR-FRET, DNA-binding domain, human | Methyl-CpG-binding domain protein 2 (Homo sapiens), Q9UBB5 | MBD2 binding to methylated oligonucleotide | inhibition, % at 4.4 µM | 0.31% of 370,000 active | AID 686964, 2013; in the data active means inhibition above about 13%
LEDGF integ inh = blockers of LEDGF/p75-dependent integrase strand transfer – biochemical, TR-FRET, high throughput, primary screen | TR-FRET IN-LEDGF/p75 DNA integration, Eu/Cy5 | AID 743269, 2014 | inhibition, % at 3.7 µM | 0.64% of 370,000 active | HIV-1 integrase (with human LEDGF/p75);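 active means inhibition above the screen-wide mean plus 3 SD, cut at about 13% in these data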;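 further: signal is the Cy5 over europium emission ratio at 671 and 618 nm; 0% = plate median of compound wells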
IN multimer act = HIV-1 IN multimer formation enhancers, counter-screen for LEDGF/p75 integration inhibitor project, biochemical, TR-FRET; activation, % at 7.7 µM; shares compounds with LEDGF integ inh; AID 1053131, 2014; 17% of 2,000 active; TR-FRET HIV-1 integrase multimerization; in the data active means activation above about 8.9%
TRFRET interf = TR-FRET optical interference artefacts, confirmation, artefact control for LEDGF/p75-dependent integration inhibitor project, biochemical, HIV-1 IN multimerization. shares compounds with LEDGF integ inh. TR-FRET optical interference counterscreen. inhibition, % at 7.7 µM. AID 1053135, 2014. 2,000 tested, under 10 active;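 active means inhibition above the mean over all tested compounds plus 3 SD, which no compound reached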;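 further: 0% = integrase with antibodies and DMSO and 100% = antibodies without integrase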
IN-LEDGF confirm = inhibitors of HIV-1 IN-LEDGF/p75 DNA integration, confirmation, biochemical, TR-FRET. shares compounds with LEDGF integ inh. TR-FRET LEDGF/p75-dependent HIV-1 integration. inhibition, % at 3.7 µM. 36% of 2,000 active; in the data active means inhibition above about 14%
The depositor's hits bear a star; . = no result shown.

SMILES | UHRF1 MBD2 ctr | TDP2 inh | MBD2 DNA inh | LEDGF integ inh | IN multimer act | TRFRET interf | IN-LEDGF confirm
c1ccc(CCNc2nc(-c3ccccn3)cs2)cc1 | -2 | 13 | 2 | 7 | . | . | .
COc1ccc(C2CC(=O)C(c3cccc(Cl)c3)=CN2Cc2ccccc2)cc1 (stereo not drawn) | 0 | -10 | -6 | 3 | . | . | .
O=C(Nc1ccccc1)C(=O)Nc1ccccn1 | -1 | -5 | -4 | 3 | . | . | .
CCOc1ccc2c(c1)C(C)=CC(C)(C)N2C(=O)Nc1ccccc1F | -2 | 34* | -14 | 22* | 4 | -21 | 1
Nc1c(O)cccc1C(=O)O | 20 | 20 | 8 | 38* | 8 | -38 | 21*
C=CCN=c1scc(-c2ccco2)n1/N=C/c1ccc(O)c(O)c1O | 0 | 0 | -5 | 43* | 7 | -37 | 30*
COC(=O)CN1C(=O)[C@H]2[C@@H](/C=C/c3ccccc3)N3C(=O)CN(Cc4ccccc4)C(=O)[C@@]3(C)[C@H]2C1=O | -2 | -6 | 1 | 81* | 0 | -2 | -17
CN1C(C(=O)NCc2cccc(C(F)(F)F)c2)CC2Cn3c(nc4ccccc43)C21 (stereo not drawn) | -2 | -7 | 2 | 15* | 0 | -1 | -13
Cn1c(=O)c2c(nc(SCc3ccc(C(=O)O)cc3)n2C)n(C)c1=O | 0 | -6 | -4 | 14* | -3 | 13 | 8
O=C(CSc1ccc(Cl)cc1)Nc1cccc(NC(=O)c2ccco2)c1 | -1 | -8 | 4 | 0 | . | . | .
O=C1CC(c2ccco2)CC(O)=C1C=NCC1NCCc2ccccc21 (stereo not drawn) | -3 | 8 | -7 | 23* | 4 | -15 | 6
Cc1ccc(-c2cccc3[nH]cc(C)c23)s1 | -1 | -2 | -1 | 1 | . | . | .
O=C1CN(C(=O)COc2ccc(F)cc2Cl)c2ccccc2N1 | 0 | 9 | -3 | 23* | 1 | -4 | -5
COc1cc(OC)c2c(c1O)OC(c1ccccc1)CC2=O (stereo not drawn) | -1 | -1 | 6 | 28* | 35* | -126 | 32*
NC(c1csc(Nc2ccccn2)n1)C1CCCCC1 (stereo not drawn) | -1 | -11 | 0 | 14* | 0 | 1 | 3
CCCN1CCN(CCCNC(=S)Nc2ccc3nc(N4CCN(CC)CC4)cc(C)c3c2)CC1 | 4 | -1 | 7 | 3 | . | . | .
O=C(c1ccc(Br)o1)N1CCC(Cc2ccccc2)CC1 | -2 | 1 | 1 | -2 | . | . | .
O=C(N/N=C/C=C\c1ccco1)c1cccs1 | 8 | 16 | 3 | 15* | 8 | -30 | 20*
Cc1ccc(OCC(=O)Nc2ccc(F)cc2)cc1C | -3 | 7 | 4 | 20* | 0 | -2 | -15
CC(=O)N1CCc2cc3nc(C)cc(C)c3cc21 | 2 | 1 | 2 | 52* | 1 | -3 | -5
COc1ccc(CNC(=O)[C@@H](Cc2ccccc2)NC(=O)[C@H]2O[C@@H](n3cnc4c(=O)[nH]c(N)nc43)[C@H](O)[C@@H]2O)cc1 | -2 | 2 | 0 | 2 | . | . | .

Screening results from PubChem BioAssay.
